Assays:
[1] = tested on: Human immunodeficiency virus 1; assay: Antiviral activity against HIV-1 ADA infected in human MOLT-4 cells assessed as reduction in viral transmission to TZM-bl cells incubated for 48 hrs by luciferase based assay; assay type: functional, organism-based; settings: Human immunodeficiency virus 1, ADA, MOLT-4, 48 h
[2] = tested on: Human immunodeficiency virus 1; assay: Antiviral activity against clinical isolate HIV-1 93RW018 infected in human PBMC cells assessed as reduction in viral transmission to TZM-bl cells pretreated for 1 hr before viral transmission and further incubated for 48 hrs by luciferase based assay; assay type: functional, organism-based; settings: Human immunodeficiency virus 1, 93RW018, PBMC
[3] = tested on: Human immunodeficiency virus 1; assay: Antiviral activity against clinical isolate HIV-1 93RW034 infected in human PBMC cells assessed as reduction in viral transmission to TZM-bl cells pretreated for 1 hr before viral transmission and further incubated for 48 hrs by luciferase based assay; assay type: functional, organism-based; settings: Human immunodeficiency virus 1, 93RW034, PBMC
[4] = tested on: Human immunodeficiency virus 1; assay: Antiviral activity against Laboratory adapted HIV-1 LA1 infected in human PBMC cells assessed as reduction in viral transmission to TZM-bl cells pretreated for 1 hr before viral transmission and further incubated for 48 hrs by luciferase based assay; assay type: functional, organism-based; settings: Human immunodeficiency virus 1, LA1, PBMC
Summary of the method: (§1)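 PBMC from healthy HIV-negative donors infected with replication-competent virus in the presence of 30 μg/ml DEAE-dextran. On day 4 post-infection, cells washed free of virus and counted. 2 × 10⁴ infected PBMC/well pretreated with escalating compound for 1 h at 37 °C, then co-cultured 48 h with TZM-bl targets (10⁴/well, plated 24 h before). TZM-bl lysed, luciferase read, IC50 calculated.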

[5] = tested on: Human immunodeficiency virus 1; assay: Antiviral activity against Laboratory adapted HIV-1 89.6 infected in human PBMC cells assessed as reduction in viral transmission to TZM-bl cells pretreated for 1 hr before viral transmission and further incubated for 48 hrs by luciferase based assay; assay type: functional, cell-based; settings: Human immunodeficiency virus 1, 89.6, PBMC
[6] = tested on: Human immunodeficiency virus 1; assay: Antiviral activity against Laboratory adapted HIV-1 BaL infected in human PBMC cells assessed as reduction in viral transmission to TZM-bl cells pretreated for 1 hr before viral transmission and further incubated for 48 hrs by luciferase based assay; assay type: functional, cell-based; settings: Human immunodeficiency virus 1, BaL; summary of the method: as §1
[7] = tested on: Human immunodeficiency virus 1; assay: Antiviral activity against clinical isolate HIV-1 92US657 infected in human PBMC cells assessed as reduction in viral transmission to TZM-bl cells pretreated for 1 hr before viral transmission and further incubated for 48 hrs by luciferase based assay; assay type: functional, cell-based; settings: Human immunodeficiency virus 1, 92US657, PBMC; summary of the method: as §1
[8] = tested on: Human immunodeficiency virus 1; assay: Antiviral activity against clinical isolate HIV-1 93BR019 infected in human PBMC cells assessed as reduction in viral transmission to TZM-bl cells pretreated for 1 hr before viral transmission and further incubated for 48 hrs by luciferase based assay; assay type: functional, cell-based; settings: Human immunodeficiency virus 1, 93BR019, PBMC
[9] = tested on: Human immunodeficiency virus 1; assay: Antiviral activity against clinical isolate HIV-1 Ru132 infected in human PBMC cells assessed as reduction in viral transmission to TZM-bl cells pretreated for 1 hr before viral transmission and further incubated for 48 hrs by luciferase based assay; assay type: functional, cell-based; settings: Human immunodeficiency virus 1, Ru132, PBMC; summary of the method: as §1
[10] = tested on: Human immunodeficiency virus 1; assay: Antiviral activity against clinical isolate HIV-1 RU570 infected in human PBMC cells assessed as reduction in viral transmission to TZM-bl cells pretreated for 1 hr before viral transmission and further incubated for 48 hrs by luciferase based assay; assay type: functional, cell-based; settings: Human immunodeficiency virus 1, RU570, PBMC
[11] = tested on: Human immunodeficiency virus 1; assay: Antiviral activity against clinical isolate HIV-1 BCF01 infected in human PBMC cells assessed as reduction in viral transmission to TZM-bl cells pretreated for 1 hr before viral transmission and further incubated for 48 hrs by luciferase based assay; assay type: functional, cell-based; settings: Human immunodeficiency virus 1, BCF01, PBMC; summary of the method: as §1
[12] = tested on: Human immunodeficiency virus 1; assay: Antiviral activity against clinical isolate HIV-1 BCF03 infected in human PBMC cells assessed as reduction in viral transmission to TZM-bl cells pretreated for 1 hr before viral transmission and further incubated for 48 hrs by luciferase based assay; assay type: functional, cell-based; settings: Human immunodeficiency virus 1, BCF03, PBMC
[13] = tested on: Human immunodeficiency virus 1; assay: Antiviral activity against pseudovirus HIV-1 HXB-2 harboring wild type Env infected in human U87.CD4.CXCR4 cells assessed as reduction in viral infection pretreated for 30 mins before viral infection and measured after 3 days by luciferase based assay; assay type: functional, cell-based; settings: Human immunodeficiency virus 1, M:B_HXB2R
[14] = tested on: Human immunodeficiency virus 1; assay: Antiviral activity against pseudovirus HIV-1 HXB-2 harboring Env L116P mutant infected in human U87.CD4.CXCR4 cells assessed as reduction in viral infection pretreated for 30 mins before viral infection and measured after 3 days by luciferase based assay; assay type: functional, cell-based, M:B_HXB2R
Summary of the method: (§2)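 Pseudoviruses made in HEK293T by co-transfecting an Env-deleted backbone (pSG3Δenv or pNL4-3.Luc.R-.E-) with an HXB-2 Env plasmid carrying single or double substitutions; Env sequences confirmed by sequencing. Virus pretreated 30 min with graded compound, added to U87-CD4-CXCR4 cells (1 × 10⁴/well, plated overnight), incubated 3 days. Cells lysed, luciferase measured, IC50 calculated.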

[15] = tested on: Human immunodeficiency virus 1; assay: Antiviral activity against pseudovirus HIV-1 HXB-2 harboring Env A204D mutant infected in human U87.CD4.CXCR4 cells assessed as reduction in viral infection pretreated for 30 mins before viral infection and measured after 3 days by luciferase based assay; assay type: functional, cell-based, M:B_HXB2R; summary of the method: as §2
[16] = tested on: Human immunodeficiency virus 1; assay: Antiviral activity against pseudovirus HIV-1 HXB-2 harboring Env S375W mutant infected in human U87.CD4.CXCR4 cells assessed as reduction in viral infection pretreated for 30 mins before viral infection and measured after 3 days by luciferase based assay; assay type: functional, cell-based, M:B_HXB2R; summary of the method: as §2
[17] = tested on: Human immunodeficiency virus 1; assay: Antiviral activity against pseudovirus HIV-1 HXB-2 harboring Env I424F mutant infected in human U87.CD4.CXCR4 cells assessed as reduction in viral infection pretreated for 30 mins before viral infection and measured after 3 days by luciferase based assay; assay type: functional, cell-based, M:B_HXB2R; summary of the method: as §2
[18] = tested on: Human immunodeficiency virus 1; assay: Antiviral activity against pseudovirus HIV-1 HXB-2 harboring Env N425K mutant infected in human U87.CD4.CXCR4 cells assessed as reduction in viral infection pretreated for 30 mins before viral infection and measured after 3 days by luciferase based assay; assay type: functional, cell-based, M:B_HXB2R; summary of the method: as §2
[19] = tested on: Human immunodeficiency virus 1; assay: Antiviral activity against pseudovirus HIV-1 HXB-2 harboring Env M426L mutant infected in human U87.CD4.CXCR4 cells assessed as reduction in viral infection pretreated for 30 mins before viral infection and measured after 3 days by luciferase based assay; assay type: functional, cell-based, M:B_HXB2R; summary of the method: as §2
[20] = tested on: Human immunodeficiency virus 1; assay: Antiviral activity against pseudovirus HIV-1 HXB-2 harboring Env M434I mutant infected in human U87.CD4.CXCR4 cells assessed as reduction in viral infection pretreated for 30 mins before viral infection and measured after 3 days by luciferase based assay; assay type: functional, cell-based, M:B_HXB2R; summary of the method: as §2
[21] = tested on: Human immunodeficiency virus 1; assay: Antiviral activity against pseudovirus HIV-1 HXB-2 harboring Env F468L mutant infected in human U87.CD4.CXCR4 cells assessed as reduction in viral infection pretreated for 30 mins before viral infection and measured after 3 days by luciferase based assay; assay type: functional, cell-based, M:B_HXB2R; summary of the method: as §2
[22] = tested on: Human immunodeficiency virus 1; assay: Antiviral activity against pseudovirus HIV-1 HXB-2 harboring Env M434I/I595F double mutant infected in human U87.CD4.CXCR4 cells assessed as reduction in viral infection pretreated for 30 mins before viral infection and measured after 3 days by luciferase based assay; assay type: functional, cell-based, M:B_HXB2R; summary of the method: as §2
[23] = tested on: Human immunodeficiency virus 1; assay: Antiviral activity against pseudovirus HIV-1 HXB-2 harboring Env M475I mutant infected in human U87.CD4.CXCR4 cells assessed as reduction in viral infection pretreated for 30 mins before viral infection and measured after 3 days by luciferase based assay; assay type: functional, cell-based, M:B_HXB2R; summary of the method: as §2

Q: How did the IC50 [1] turn out when `COc1cnc(-n2cnc(C)n2)c2[nH]cc(C(=O)C(=O)N3CCN(C(=O)c4ccccc4)CC3)c12` was run?
A: 400 nM

Q: What about the IC50 [2] of the same compound?
A: 100 nM

Q: What about the IC50 [3] of the same compound?
A: 100 nM

Q: What about the IC50 [4] of the same compound?
A: 100 nM

Q: And the IC50 [5]?
A: 100 nM

Q: What about the IC50 [6] of the same compound?
A: 100 nM

Q: And the IC50 [7]?
A: 100 nM

Q: And the IC50 [8]?
A: 100 nM

Q: What about the IC50 [9] of the same compound?
A: 100 nM

Q: And the IC50 [10]?
A: 100 nM

Q: And the IC50 [11]?
A: > 6000 nM

Q: What about the IC50 [12] of the same compound?
A: > 6000 nM

Q: And the IC50 [13]?
A: 8 nM

Q: What about the IC50 [14] of the same compound?
A: > 1000 nM

Q: And the IC50 [15]?
A: > 1000 nM

Q: What about the IC50 [16] of the same compound?
A: > 1000 nM

Q: What about the IC50 [17] of the same compound?
A: > 1000 nM

Q: And the IC50 [18]?
A: 8 nM

Q: And the IC50 [19]?
A: 230 nM

Q: What about the IC50 [20] of the same compound?
A: 8 nM

Q: And the IC50 [21]?
A: 8 nM

Q: What about the IC50 [22] of the same compound?
A: 8 nM

Q: And the IC50 [23]?
A: 50 nM

— ChEMBL document CHEMBL4715822, “Structure-based lead optimization to improve antiviral potency and ADMET properties of phenyl-1H-pyrrole-carboxamide entry inhibitors targeted to HIV-1 gp120” (Eur J Med Chem, 2018)
